Sampled rows, rich in hits. Any-hit rate of the full collection: about 3.7%.
UPR XBP1 act = activators of adaptive arm of unfolded protein response (XBP1). activation, % at 20 µM. AID 463104. CHO-XBP1 luciferase reporter, IRE1-XBP1 UPR activation, luminescence; percent of tunicamycin response, DMSO as zero. 330,000 tested, 0.33% active;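 active = versus positive control, 20 µM dose yields 30% or more activation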;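 note: 100% = tunicamycin at 10 µg/mL and 0% = DMSO only wells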
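Material: IRE1-XBP1 luciferase reporter CHO line / Quantity: one thousand reporter cells per well / Buffer or medium: F12 with 10% serum / Compound: 20 µM single concentration, DMSO 1% / Times: 6 h treatment, 37 °C / Detection: Steady-Glo luciferase glow luminescence, 10 min after reagent addition / Benchmarks: tunicamycin high, DMSO low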
B2AR ag = agonists of human beta-2 adrenergic receptor inducing internalization; P07550; Am2.2-beta2AR cells, FAP receptor internalization, flow cytometry; response, % (no concentration beside the values); 340,000 tested, 0.43% active;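 active = response above a set limit, near 3 SD of response in nonfluorescent compounds, cut at about 42% in these data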
Target sequence (P07550 whole entry, looked up): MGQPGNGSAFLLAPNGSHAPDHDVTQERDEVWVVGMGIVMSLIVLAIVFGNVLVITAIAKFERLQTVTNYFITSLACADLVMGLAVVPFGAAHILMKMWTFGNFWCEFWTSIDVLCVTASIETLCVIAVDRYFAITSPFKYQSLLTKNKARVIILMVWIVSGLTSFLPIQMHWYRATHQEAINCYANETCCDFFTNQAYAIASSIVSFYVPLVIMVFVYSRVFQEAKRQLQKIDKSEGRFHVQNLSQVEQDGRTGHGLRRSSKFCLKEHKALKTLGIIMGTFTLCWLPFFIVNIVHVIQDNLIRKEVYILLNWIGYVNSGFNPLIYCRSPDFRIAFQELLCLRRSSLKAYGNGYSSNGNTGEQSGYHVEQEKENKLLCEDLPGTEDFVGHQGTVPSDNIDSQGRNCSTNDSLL
UPR CHOP act = apoptotic UPR (CHOP) activation; CHO-CHOP luciferase reporter, luminescence; percent of tunicamycin response over DMSO baseline; activation, % at 10 µM; 330,000 tested, 0.34% active;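 active = at 10 µM dose, activation of 40% or more, normalized to positive control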;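 note: 100% = tunicamycin at 10 µg/mL and 0% = DMSO alone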
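Test system: CHO CHOP reporter cells. Input: 500 CHO-CHOP cells per well. Medium: F12 with 10% FBS. Technique: luciferase luminescence. Measure: percent activation relative to tunicamycin control. Dosing: 10 µM compound, 0.5% DMSO. Timing: 16-18 h cell attachment, then 6 h compound exposure, 37 °C.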
Dynein cargo inh = dynein cargo transport inhibition; AID 1381; 220,000 tested, 0.47% active; 3617.4 mouse cells, GR-EGFP nuclear translocation imaging; test concentration mostly 20 µM; stimulated with dexamethasone, 1 µM; hits give low values; z-score, hits read low;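 active = plate z-score of nuclear minus cytoplasmic receptor signal below a set negative limit, without overly bright fluorescence or cell loss, cut at about -3.5 in these data, passing the limit was not always enough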;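 note: z-score of nuclear minus cytoplasmic ring GR-EGFP intensity difference per well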
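Also added – dexamethasone, 1.0 µM final · Buffer or medium – tet-free, stripped-serum medium · Schedule – induction 48 h, compound 1 h, agonist 30 min · Detection – formaldehyde fixation, Hoechst nuclear stain, 10x automated fluorescence imaging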
Mdm2 ligase inh = blocks human Mdm2 ubiquitin ligase activity | Q00987 | cell-based MDM2 ubiquitination luciferase reporter, 2 h; 0 = plate control, 100 = twice control, blank-subtracted | signal enhancement, % at 5 µM | 210,000 tested, 0.11% active;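 active = signal enhancement of 30% or more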;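 note: luminescence tracks abundance of the self-degrading MDM2-luciferase fusion protein; higher signal means inhibition of MDM2 E3 ligase activity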
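system = mammalian cells stably expressing self-ubiquitinating, self-degrading MDM2 E3–luciferase fusion | quantity = 2000 cells per well seeded | incubation = 4 h cell settling then 2 h compound exposure, 37 °C | signal = SteadyLite luminescence, 15 min reagent step | benchmarks = plate control and blank wells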
Mdm2-MdmX inh = inhibitors of human Mdm2/MdmX interaction; O15151+Q00987; SaOS-2 split-luciferase Mdm2/MdmX complementation, luminescence; inhibition, % at 8 µM; 330,000 tested, 3% active;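 active = inhibition of at least 50% at 8 µM in the primary screen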
Mdm2 MdmX conf = human Mdm2/MdmX binding inhibition, confirmed | shares compounds with Mdm2-MdmX inh | luminescent assay | inhibition, % at 8 µM | 10,000 tested, 55% active | AID 489028; in the data active = inhibition above about 40%
FLuc counter = counter-screen for Mdm2/MdmX inhibitors: full-length luciferase; shares compounds with Mdm2-MdmX inh; inhibition, % at 8 µM; 6,200 tested, 77% active; SaOS-2 full-length luciferase counterscreen, luminescence;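 active = mean inhibition at 8 µM reaching about 37%, which flags the compound as non-specific, limit read from the data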;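 note: p53-null SaOS-2 cells with luciferase driven by a doxycycline-inducible promoter; compound on cells about two nights before reading with doxycycline added after day one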
The depositor's hits bear a star; . = not tested or not shown.

SMILES	UPR XBP1 act	B2AR ag	UPR CHOP act	Dynein cargo inh	Mdm2 ligase inh	Mdm2-MdmX inh	Mdm2 MdmX conf	others
Cc1ccc(/C=C/C(=O)Nc2ncc(C)s2)o1	-1	5	7	-0.41	-22	-72	.
COc1ccc2[nH]c(=O)c3c(c2c1)OC(C)(C)C=C3	-5	3	-3	0.04	-25	90*	75*	FLuc counter=57*
O=P(c1ccccc1)(c1ccccc1)c1nc(-c2ccccc2)oc1NCc1ccccc1	3	-2	-1	1	-15	60*	5
CC[C@@H](C(=O)[C@@H](C)[C@@H](O)[C@H](C)[C@@H]1O[C@@H]([C@@H](CC)C(=O)O)CC[C@@H]1C)[C@H]1O[C@]2(C=C[C@@H](O)[C@]3(CC[C@@](C)([C@H]4CC[C@](O)(CC)[C@H](C)O4)O3)O2)[C@H](C)C[C@@H]1C	.	40	.	.	.	.	.
O=C(Oc1c(Cl)cc(Cl)c2cccnc12)c1ccco1	3	8	0	-0.42	-16	71*	60*	FLuc counter=36*
O=C(C(=O)N1CCN(Cc2ccc3c(c2)OCO3)CC1)c1c[nH]c2ccccc12	-6	-2	0	.	.	15	.
N=c1n(Cc2ccccc2)c2ccccc2n1CC(O)c1ccco1 (stereo unspecified)	-3	-2	2	-0.64	-16	35	.
C=CCC[C@@H](Cc1ccc(F)cc1)C(=O)OC[C@H](Cc1c[nH]c2ccccc12)NC(=O)[C@@H](CC=C)CC(=O)NCCO	-2	2	-1	.	.	32	.
CN(C)S(=O)(=O)c1ccc(-c2csc(N/N=C/c3ccc(O)cc3)n2)cc1	-6	47*	18	-1.8	-7	100*	83*	FLuc counter=38*
COc1ccccc1C1CC(c2cccc(NS(C)(=O)=O)c2)=NN1S(=O)(=O)c1ccccc1 (stereo unspecified)	1	-2	2	.	.	-7	.
CC(NC(=O)[C@H](Cc1c[nH]c2ccccc12)NC(=O)[C@@H]1Cc2ccccc2CN1)c1ccccc1 (stereo partly specified)	-4	3	1	.	.	19	.
CC(C)CN(C(=O)COC(=O)CSc1ccccc1)c1c(N)n(Cc2ccccc2)c(=O)[nH]c1=O	0	9	0	.	.	-3	.
COc1cc(OC)c2c(-c3ccccc3)cc(=O)oc2c1C(CC(=O)N1CCCC1)c1ccc2c(c1)OCO2 (stereo unspecified)	29	0	1	1.2	4	-3	.
C/C(=N\Nc1cc(-c2ccccc2)nc(-c2ccc(Br)cc2)n1)c1cccc(N)c1	8	5	3	-0.41	.	29	.
Cc1ccc(/C=C2\SC(=S)N(CCCC(=O)NC3CCCC3)C2=O)cc1	-9	-8	-7	.	.	63*	34
O=C(NCC(O)c1ccc2ccccc2c1)c1c(F)cccc1F (stereo unspecified)	1	0	-1	.	.	0	.
Fc1cccc(NCCc2c[nH]c3ccccc23)n1	1	-6	1	.	.	14	.
COC(=O)N/N=C\c1c(C)nn(-c2ccccc2)c1Cl	4	7	4	-1.1	-4	-26	.
COc1ccc(N(C(=O)c2ccncc2)S(=O)(=O)c2ccccc2)cc1	-2	2	2	.	.	18	.
Cc1cc(/C=C2\SC(=S)N(C)C2=O)c(C)n1-c1ccccc1O	5	-81	2	.	.	86*	90*	FLuc counter=108*
CCOc1ccc(-n2c(SCC(=O)N3CCc4ccccc43)nnc2-c2c[nH]c3ccccc23)cc1	-2	-4	-1	-1	.	28	.
N=c1c2c(-c3ccccc3)c(-c3ccccc3)n(Cc3ccco3)c2ncn1CCN1CCOCC1	-1	7	0	-0.78	-11	55*	33
CCN(C[C@H]1N[C@@](Cc2ccccc2)(C(=O)OC)[C@H]2C(=O)N(Cc3ccccc3)C(=O)[C@@H]12)C(=O)Nc1ccc(C(F)(F)F)cc1	4	5	7	.	.	85*	40*	FLuc counter=58*

Source: PubChem BioAssay (several laboratories)
